What was measured:
[1] = biological target: T1, bovine lung sGC (Bos taurus, UniProt P16068+P19687); assay: NO; assay type: biochemical
T1 sequence (P19687 1-691): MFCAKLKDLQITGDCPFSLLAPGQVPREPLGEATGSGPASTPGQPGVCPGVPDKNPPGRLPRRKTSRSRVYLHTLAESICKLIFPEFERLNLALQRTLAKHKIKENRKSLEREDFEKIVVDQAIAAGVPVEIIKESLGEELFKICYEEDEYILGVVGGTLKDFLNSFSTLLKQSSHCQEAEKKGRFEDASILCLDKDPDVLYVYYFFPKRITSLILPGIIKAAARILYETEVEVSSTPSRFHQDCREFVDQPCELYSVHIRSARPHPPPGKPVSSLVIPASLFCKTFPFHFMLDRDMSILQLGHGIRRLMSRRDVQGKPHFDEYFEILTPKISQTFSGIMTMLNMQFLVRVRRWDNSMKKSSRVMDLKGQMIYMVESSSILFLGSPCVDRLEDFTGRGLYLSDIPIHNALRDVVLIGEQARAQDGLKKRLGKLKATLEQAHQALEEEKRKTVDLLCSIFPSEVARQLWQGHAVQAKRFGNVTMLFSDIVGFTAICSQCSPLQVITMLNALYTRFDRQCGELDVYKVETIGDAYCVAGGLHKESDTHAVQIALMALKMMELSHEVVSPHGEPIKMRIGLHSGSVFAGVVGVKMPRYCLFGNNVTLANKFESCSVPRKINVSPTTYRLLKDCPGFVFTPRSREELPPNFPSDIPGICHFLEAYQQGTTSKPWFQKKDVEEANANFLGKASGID
T1 sequence (P16068 1-619): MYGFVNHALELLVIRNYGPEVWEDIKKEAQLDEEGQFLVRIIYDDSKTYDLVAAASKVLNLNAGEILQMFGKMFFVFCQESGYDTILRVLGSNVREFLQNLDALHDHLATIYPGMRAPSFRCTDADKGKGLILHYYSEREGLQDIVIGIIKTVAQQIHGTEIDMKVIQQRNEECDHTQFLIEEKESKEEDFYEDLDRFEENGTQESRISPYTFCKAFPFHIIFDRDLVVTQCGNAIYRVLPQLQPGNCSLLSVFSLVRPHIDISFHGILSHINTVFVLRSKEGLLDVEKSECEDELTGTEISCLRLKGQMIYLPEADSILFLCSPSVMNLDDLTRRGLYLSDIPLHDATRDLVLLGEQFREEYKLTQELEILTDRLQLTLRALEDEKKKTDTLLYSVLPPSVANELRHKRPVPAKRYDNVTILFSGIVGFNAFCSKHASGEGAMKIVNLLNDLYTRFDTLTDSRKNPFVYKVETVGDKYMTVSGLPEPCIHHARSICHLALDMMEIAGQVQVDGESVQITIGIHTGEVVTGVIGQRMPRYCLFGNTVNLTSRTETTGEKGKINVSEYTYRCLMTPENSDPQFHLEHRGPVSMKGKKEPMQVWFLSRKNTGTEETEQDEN
Method in brief: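 Screening and kinetics used bovine lung sGC diluted 17-fold in 50mM Tris pH 7.5, 5mM MgCl2, 2mM BME, 20% sucrose, 0.5mg/ml BSA. 1nM enzyme was preincubated with inhibitor 10 min at 37°C in 50mM Tris pH 7.5, 2mM BME, 5mM MgCl2. DMSO-matched controls (1–2.5%). GTP plus 100μM SNAP started a 10 min, 37°C reaction, stopped by 10 min boiling. cGMP measured by ELISA; 3 independent experiments.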

[2] = biological target: T1, bovine lung sGC; assay: BAY 58-2667 activated sGC activity assay; assay type: biochemical; details: 100μM inhibitor, 600μM GTP
Method in brief: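 Bovine lung sGC, diluted 17-fold in 50mM Tris pH 7.5, 5mM MgCl2, 2mM BME, 20% sucrose, 0.5mg/ml BSA, used at 1nM. Preincubated 10 min at 37°C with varying BAY 58-2667 and inhibitor in 5mM MgCl2. 0.5% DMSO served as control. GTP added to start. Stopped by boiling; cGMP measured by ELISA. Triplicate, 3 independent experiments; SEM.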

[3] = biological target: T1, bovine lung sGC; assay: BAY 41-2272 stimulated sGC activity assay; assay type: biochemical; details: 100μM inhibitor, range of BAY 41-2272, presence and absence of 1μM SNAP, 500μM GTP
[4] = biological target: T2, sGC catalytic domain (Homo sapiens, UniProt Q02108+Q02153); assay: Purified sGC catalytic domain activity assay; assay type: biochemical; details: 1μM catalytic domain, 3 GTP concentrations, inhibitor 0–600μM
T2 sequence (Q02108 481-608 limits assumed): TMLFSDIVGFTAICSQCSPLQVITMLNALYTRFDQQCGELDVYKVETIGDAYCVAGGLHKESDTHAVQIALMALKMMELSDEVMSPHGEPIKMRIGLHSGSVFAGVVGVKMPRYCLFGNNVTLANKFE
T2 sequence (Q02153 421-554 limits assumed): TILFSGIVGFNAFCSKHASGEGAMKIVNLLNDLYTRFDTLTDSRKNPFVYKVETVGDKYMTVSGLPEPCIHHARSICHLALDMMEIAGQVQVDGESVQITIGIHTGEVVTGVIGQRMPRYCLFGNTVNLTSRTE
Method in brief: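 Heterodimeric α1/β1 catalytic domain was co-purified from mixed cell pellets by His-tag Ni-NTA (30–300mM imidazole elution steps). The tag was removed with TEV, and the protein gel-filtered in 50mM HEPES pH 7, 150mM NaCl and stored at −80°C. Inhibitor was preincubated with domain 10 min at 37°C with Mg2+. GTP started the reaction, stopped by boiling after 10 min. cGMP measured by ELISA; triplicate; SEM.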

[5] = biological target: SHV-1 β-lactamase (Klebsiella pneumoniae, UniProt P0AD64); assay: Promiscuous inhibition test with SHV-1 β-lactamase; assay type: biochemical; details: Fig S1
[6] = Compound aggregation by dynamic light scattering; assay type: physicochemical; details: DYNAPRO, Fig S2
[7] = biological target: T3, full length sGC (Bos taurus, UniProt P16068+P19687); assay: Size exclusion chromatography for sGC aggregation; details: 200μM compound, data not shown
T3 sequence (P19687 1-691): T1 sequence (P19687 1-691)
T3 sequence (P16068 1-619): T1 sequence (P16068 1-619)

Chain of SHV-1 β-lactamase (P0AD64 22-286): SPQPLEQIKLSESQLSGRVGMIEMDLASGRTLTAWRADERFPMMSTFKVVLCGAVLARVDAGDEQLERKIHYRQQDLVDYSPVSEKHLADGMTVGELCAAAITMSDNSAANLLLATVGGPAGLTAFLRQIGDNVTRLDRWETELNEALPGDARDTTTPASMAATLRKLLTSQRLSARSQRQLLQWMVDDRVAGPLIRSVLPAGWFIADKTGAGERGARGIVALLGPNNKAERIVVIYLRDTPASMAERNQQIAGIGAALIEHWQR

Nc1nc(=O)[nH]nc1Nc1ccc(O)cc1 [Compound 1]
inhibition of NO stimulated sGC activity, initial screen ([1]; 1nM sGC, 25μM GTP, 100μM SNAP, 10μM inhibitor): substantial inhibition
α-value (mixed inhibition model) ([1]; global fit of steady state inhibition data, 100μM SNAP): 3.6
inhibition mechanism ([1]; judged from α-value of mixed model fit): mostly non-competitive
inhibition of BAY 58-2667 activated sGC [2]: 96%
inhibition of BAY 41-2272 stimulated sGC [3]: inhibited
inhibition of the purified catalytic domain (in words) [4]: did not observe significant inhibition
inhibition of SHV-1 β-lactamase [5]: did not inhibit
aggregate formation (dynamic light scattering) [6]: do not form detectably large aggregates
sGC aggregation caused by compound (size exclusion chromatography) [7]: did not cause sGC aggregation

Source: paper PMC5077689 (FEBS letters, 2016)
